Results from the RNAGym collection of RNA variant scans (doi:10.1038/s41586-018-0170-7).

B1: tRNA (parent)
chain: GUUCCGUUGGCGUAAUGGUAACGCGUCUCCCUCCUAAGGAGAAGACUGCGGGUUCGAGUCCCGUACGGAACG

Variants of: B1
Experiment: yeast fitness, log relative to wild type (ln ratio); higher = fitter; tRNA-Arg(CCU), competitive growth, 37 C, 1 M NaCl
Summary of the method: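 Two independent transformations put a combinatorial tRNA-Arg(CCU) variant library on a HIS3 centromeric plasmid into BY4742 lacking the chromosomal gene. Pools were grown in SC-HIS at 30 °C for 4 generations, then in SC-HIS 1M NaCl at 37 °C for ~6.5 generations (~26.5 h), with three outputs taken per input. Fitness compares a genotype's generations with the wild type's as a natural log ratio. Those generations are OD-scaled log2 output/input frequencies, inverse-variance weighted across replicates, from 125 bp paired-end Illumina counts.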

Row | Variant | yeast fitness (ln)
1 | G1A U2G G6A C27U C46U C66A A70U C71U | -0.249
2 | U2C G6A C46U A69G C71U | -0.107
3 | U2G G6U C27U C46U C66A | -0.144
4 | G1A G6U A43C A70U | -0.247
5 | G1A G6A A43C A69G A70U | -0.224
6 | U2C A43C C46U C66U A69G A70G | -0.0788
7 | G1A U2G C27U C66U A70U C71U | -0.365
8 | G1A U2C C27U A43C C46U C66U A69G A70G | -0.112
9 | G6A C27U A43C C46U C66U A70G C71U | -0.213
10 | G1A U2G G6A C27U A43C C46U C66U A69G A70G C71U | -0.433
11 | U2C G6U C27U A43C A69G A70G C71U | -0.281
12 | U2C G6U A43C C66U A69G A70G C71U | -0.352
13 | U2G G6U C27U A43C C66U A69G | -0.31
14 | G1A U2C G6A C27U C46U C66U A70U C71U | -0.364
15 | C27U A70U C71U | -0.149
16 | G1A U2G G6A A43C A69G A70U C71U | -0.411
17 | G6A C46U A70U C71U | -0.15
18 | U2C G6U C27U A43C C46U C66A A69G A70U C71U | -0.26
19 | U2C G6A A43C C46U C71U | -0.0721
20 | U2G G6U C27U A43C A70U | -0.207
21 | G1A U2C C27U A43C C46U A69G A70U C71U | -0.215

Row | Variant | yeast fitness (ln)
22 | A43C C46U C66U A69G A70U C71U | -0.356
23 | G6U A43C | -0.132
24 | G1A G6U A43C C66U A70U | -0.212
25 | G1A U2C G6A C66U A70U | -0.0837
26 | G6U A43C C66A A70U | -0.307
27 | U2G G6U C27U A43C C46U A70G | -0.208
28 | U2C C46U C71U | -0.069
29 | G1A U2G G6U C66U A70U C71U | -0.351
30 | C27U C46U C66A C71U | -0.0951
31 | G1A U2G C46U C66A A69G A70G C71U | -0.173
32 | U2G C27U C66U A70G C71U | -0.21
33 | G1A U2G G6U C46U C66U A69G A70G C71U | -0.244
34 | G1A G6A C27U A43C C46U C66U A70G | -0.27
35 | G1A U2G G6U C66A A69G A70U | -0.293
36 | G1A G6U C27U A43C C66U A69G A70G C71U | -0.497
37 | G6A C27U C46U A69G C71U | -0.252
38 | G1A G6U A43C C46U A70G C71U | -0.301
39 | U2G A43C C46U C66U A69G | -0.199
40 | U2C G6A A43C C46U C66U | -0.0992
41 | C27U A43C A69G A70U | -0.204
42 | U2C G6A C27U C46U C66A A69G A70G C71U | -0.188

Row | Variant | yeast fitness (ln)
43 | U2G G6U C27U A43C C66U | -0.298
44 | G1A U2G C46U C66U | -0.0764
45 | U2C G6U C27U A43C A69G C71U | -0.343
46 | U2G C66U A70U | -0.00968
47 | G1A G6U C66U A69G A70U | -0.284
48 | G1A C27U C66U C71U | -0.322
49 | G1A U2C G6U C46U A69G A70G C71U | -0.15
50 | U2G A43C C46U C66U A70G | -0.0585
51 | G6A C46U A69G A70U C71U | -0.218
52 | G1A U2C C46U A69G A70G C71U | 0.00686
53 | U2G C27U A43C C46U C66A A70U C71U | -0.262
54 | U2G C66A | -0.0285
55 | G6A A43C C46U A69G C71U | -0.171
56 | G1A U2G G6A C46U C66U A70G C71U | -0.517
57 | G1A U2G C27U A43C A70G C71U | -0.246
58 | U2G C46U C66A A70G C71U | -0.116
59 | C27U C46U A69G A70U | -0.209
60 | U2C G6U C27U C66A C71U | -0.15
61 | U2C G6A C27U A43C C66A A70U | -0.0983
62 | U2C C66U A69G A70U C71U | -0.404
63 | U2G G6U C27U A43C C46U C66U A69G | -0.317

Row | Variant | yeast fitness (ln)
64 | G1A U2G G6A A43C A69G A70G C71U | -0.29
65 | U2C C27U A70U | -0.0757
66 | G1A U2C G6A C27U A43C C46U A69G A70U C71U | -0.408
67 | G6U A70G | -0.221
68 | G1A G6A C27U C66U A70U C71U | -0.461
69 | C27U C46U C66A A70U C71U | -0.13
70 | U2G G6A C27U C46U C66A A70U C71U | -0.167
71 | U2G C46U A70U | -0.00122
72 | G1A A43C A69G A70G C71U | -0.353
73 | U2G G6U A43C A70G | -0.173
74 | U2G G6U C27U A43C C66A A70U | -0.0378
75 | G6U C46U C66A A69G A70U | -0.302
76 | G6U C46U A70G C71U | -0.202
77 | G6A A43C C46U A70U C71U | -0.151
78 | G1A U2G G6U C66U A69G C71U | -0.375
79 | G1A A43C C66A A70G | -0.19
80 | G6A C27U C66U A70G | -0.0946
81 | G6U A43C C46U C66U A70G | -0.205
82 | G1A U2G G6U A43C C66A A70G | -0.251
83 | U2C A43C C66U A70G | -0.0636
